# Measured values from publication PMC4562733 (International Journal of Nanomedicine, 2015).
# How the values were obtained:
# [1] = system: MDA-MB-231 cells; experiment: Apoptosis study, PI staining and flow cytometry; assay type: cell-based, human; conditions: MDA-MB-231, 24 hours, 1 mg/mL
# Procedure, shortened: (§1)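 Cells grown at 37°C, 5% CO2 in DMEM or RPMI 1640 with 10% FBS and penicillin/streptomycin. They were exposed for 24 h to free PTX or the fluorescein-labelled folate–PTX conjugates, added as a 1 mg/mL solution. Cells were then resuspended in binding buffer, stained with propidium iodide, and analysed at once by flow cytometry. The PI-positive late apoptotic/necrotic quadrant (Q4) was scored.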
# [2] = system: MCF-7 cells; experiment: Apoptosis study, PI staining and flow cytometry; assay type: cell-based, human; conditions: MCF-7, 24 hours, 1 mg/mL
# Procedure, shortened: as §1
# [3] = system: A549 tumors; experiment: In vivo antitumor activity; parameters: species or system nude mice; conditions: for tumor growth inhibition rate: 5 mg/kg i.v. every 3 days, five injections
# Procedure, shortened: (§2)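 Tumor cells implanted in the upper right axillary fossa of nude mice; treatment began when tumors reached 0.2–0.5 cm diameter. Mice were randomized to four groups (n=5): PBS pH 7.4 control, free paclitaxel, or test conjugates, each at 5 mg/kg in 0.2 mL. Dosing was by tail vein every 3 days, five injections over 15 days. Tumor volume and body weight were recorded daily; values are mean ± SD.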
# [4] = system: MCF-7 tumors; experiment: In vivo antitumor activity; parameters: species or system nude mice; conditions: MCF-7-bearing mice; for tumor growth inhibition rate: 5 mg/kg i.v. every 3 days, five injections
# Procedure, shortened: as §2
# [5] = system: MDA-MB-231, MCF-7, and A549 cancer cells; experiment: Cell viability; assay type: cell-based, human
# Procedure, shortened: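 MTT assay. Cells were plated at 5×10^3 per well and exposed for 48 h to PTX or the conjugates (theoretical PTX content 45.93% and 47.71%) at […]–1 μg/mL, equal to 0.01435–0.4771 μg/mL conjugated PTX. Each drug was tested in six wells. MTT (5 mg/mL stock) was then added and absorbance read at 490 nm.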
# [6] = system: A549 cells; experiment: Apoptosis study, PI staining and flow cytometry; assay type: cell-based, human; conditions: A549, 24 hours, 1 mg/mL
# Procedure, shortened: as §1
# [7] = Acute toxicity; conditions: both, Kunming, mouse, in vivo, iv
# [8] = system: normal (Kunming) mice; experiment: Acute toxicity; conditions: tail vein, mice
# [9] = system: MCF-7 cells; experiment: Cellular uptake by flow cytometry; assay type: cell-based, human; conditions: MCF-7, 1 mg/mL, 8 hours
# Procedure, shortened: (§3)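 Cells were seeded at 5×10^5 per well in culture medium (37°C, 5% CO2) and left overnight. They were then given 1 mg/mL solution of the FITC- or 5-aminofluorescein-labelled folate–PTX conjugates and incubated 8 h at 37°C. Cells were resuspended in PBS and immediately analysed by flow cytometry for percentage of fluorescent cells.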
# [10] = system: HEK293 cells; experiment: Cellular uptake by flow cytometry; assay type: cell-based, human; conditions: HEK293 normal cells, 1 mg/mL, 8 hours
# Procedure, shortened: as §3
# [11] = system: A549 cells; experiment: Cellular uptake by flow cytometry; assay type: cell-based, human; conditions: A549, 1 mg/mL, 8 hours
# Procedure, shortened: as §3
# [12] = system: MDA-MB-231 cells; experiment: Cellular uptake by flow cytometry; assay type: cell-based, human; conditions: MDA-MB-231, 1 mg/mL, 8 hours
# Procedure, shortened: as §3
# [13] = system: tumor cell lines (MDA-MB-231, MCF-7, A549); experiment: Cellular uptake by flow cytometry, tumor groups together; assay type: cell-based, human; conditions: range over the three tumor cell lines
# Procedure, shortened: as §3
# [14] = PTX loading by HPLC standard curve; assay type: physicochemical; conditions: HPLC peak area versus PTX content, n=5
# Procedure, shortened: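 PTX content of the conjugate was calculated theoretically and checked against an HPLC standard curve of peak area versus PTX content, with standards in anhydrous ethyl alcohol.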
# [15] = Release of free PTX in human plasma, HPLC; assay type: in vitro ADME; conditions: 37°C, 4 hours
# Procedure, shortened: (§4)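 Test conjugate was dissolved at 5 mg per 2.5 mL in PBS pH 7.4 or human plasma and held at 37°C for up to 12 hours. Aliquots were drawn at set times and free PTX was extracted into ethyl acetate. Free PTX was quantified by reverse-phase C18 HPLC at 1 mL per minute and 30°C, with UV detection at 227 nm.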
# [16] = Release of free PTX in PBS; assay type: physicochemical; conditions: PBS pH 7.4, 37°C, 4 hours
# Procedure, shortened: as §4
# [17] = Aqueous solubility; assay type: physicochemical; conditions: water, room temperature (25°C), n=4
Compound,late apoptosis/necrotic value (Q4) [1] [%],late apoptosis/necrotic value (Q4) [2] [%],"decrease of body weight, of original weight ([3]; A549-bearing mice)",tumor growth inhibition rate ([3]; A549-bearing mice) [%],tumor growth inhibition rate [4],late apoptosis/necrotic value (Q4) [6] [%],cell uptake rate [9] [%],cell uptake rate [10] [%],cell uptake rate [11] [%],cell uptake rate [12] [%],percentage cell uptake in the tumor groups [13],PTX loading [14],free PTX released [16] [%],other results
"CC(=O)O[C@H]1C(=O)[C@@]2(C)[C@H]([C@H](OC(=O)c3ccccc3)[C@]3(O)C[C@H](OC(=O)[C@H](O)[C@@H](NC(=O)c4ccccc4)c4ccccc4)C(C)=C1C3(C)C)[C@]1(OC(C)=O)CO[C@@H]1C[C@@H]2O [PTX, Paclitaxel, reference compound]",25.8,19.9,about 25.34%,35.23,about 38.16%,14.6,–,–,–,–,–,–,–,"decrease of body weight ([3]; A549-bearing mice): 3.92 g; body weight loss ([4]; end of treatment): 3.88 g; body weight loss, of original body weight ([4]; end of treatment): approximately 20%; inhibition ratio (of total cells) ([5]; MTT, 48 hours, three tumor cell lines, maximum reached): ≤ 62.4%; LD50 at 14 days [7]: 25.48 ± 0.17 mg/kg; survival rate ([8]; 15 mg/kg): 90%; survival rate ([8]; 45 mg/kg): 0%"
"CC(=O)O[C@H]1C(=O)[C@@]2(C)[C@H]([C@H](OC(=O)c3ccccc3)[C@]3(O)C[C@H](OC(=O)[C@H](OC(=O)[C@H](CCC(=O)Nc4ccc5c(c4)C(=O)OC54c5ccc(O)cc5Oc5cc(O)ccc54)NC(=O)CC[C@H](NC(=O)c4ccc(NCc5cnc6nc(N)[nH]c(=O)c6n5)cc4)C(=O)O)[C@@H](NC(=O)c4ccccc4)c4ccccc4)C(C)=C1C3(C)C)[C@]1(OC(C)=O)CO[C@@H]1C[C@@H]2O [FA-5AF-Glu-PTX, folic acid-5-aminofluorescein-glutamic-paclitaxel]",34.1,27.9,about 2%,–,–,16.3,75.1,1.9,59.0,85.9,59.01%–85.93%,32.19%±0.35%,23.3,inhibition rate relative to free PTX ([3]; A549 tumor): ~1.3 times; body weight change during treatment [4]: gradual increase; free PTX released [15]: 54.84%; solubility [17]: 6410 ± 180 µg/mL
folic acid-fluorescein-5(6)-isothiocyanate-arginine-paclitaxel [FA-FITC-Arg-PTX],36.5,26.7,–,48.65,57.63%,16.8,78.1,2.1,63.2,89.6,63.22%–89.63%,38.70%±0.49%,25.8,"cell viability ([5]; tumor cells, high doses): approximately 20%"
